As a reminder, the Ki is a dissociation constant, usually derived from enzyme kinetics or from competition with a known ligand. A lower Ki goes with higher affinity.

Ki and Ratio data for 13 molecules are collected here from ChEMBL document CHEMBL1132231, “New generation dopaminergic agents. 6. Structure-activity relationship studies of a series of 4-(aminoethoxy)indole and 4-(aminoethoxy)indolone derivatives based on the newly discovered 3-hydroxyphenoxyethylamine D2 template” (J Med Chem, 1999).

Assay [1] has as its target T1, 5-hydroxytryptamine receptor 1A (Rattus norvegicus, UniProt P19327).
T1 sequence (P19327 whole entry): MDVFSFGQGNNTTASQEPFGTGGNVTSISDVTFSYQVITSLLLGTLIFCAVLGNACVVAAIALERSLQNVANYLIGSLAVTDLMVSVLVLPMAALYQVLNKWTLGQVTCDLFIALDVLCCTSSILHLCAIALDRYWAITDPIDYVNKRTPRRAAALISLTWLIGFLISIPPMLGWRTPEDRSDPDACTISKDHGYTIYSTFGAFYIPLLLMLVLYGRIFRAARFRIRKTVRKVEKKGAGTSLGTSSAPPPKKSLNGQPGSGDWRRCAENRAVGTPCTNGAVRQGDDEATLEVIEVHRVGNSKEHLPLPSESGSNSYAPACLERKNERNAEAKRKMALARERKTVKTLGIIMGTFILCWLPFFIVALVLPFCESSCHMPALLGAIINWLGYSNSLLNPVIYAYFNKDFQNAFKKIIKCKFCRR
The assay can be described thus: In vitro binding affinity towards 5-hydroxytryptamine 1A receptor by the displacement of [3H]8-OH-DPAT radioligand in rat hippocampal homogenates. It is filed as tissue-based, Hippocampus. (In a radioligand displacement assay an active substance lowers the binding of a labelled ligand.)

Assay [2] concerns the target T2, Adrenergic receptor alpha-1 (Rattus norvegicus, UniProt P15823+P23944+P43140).
T2 sequence (P15823 whole entry): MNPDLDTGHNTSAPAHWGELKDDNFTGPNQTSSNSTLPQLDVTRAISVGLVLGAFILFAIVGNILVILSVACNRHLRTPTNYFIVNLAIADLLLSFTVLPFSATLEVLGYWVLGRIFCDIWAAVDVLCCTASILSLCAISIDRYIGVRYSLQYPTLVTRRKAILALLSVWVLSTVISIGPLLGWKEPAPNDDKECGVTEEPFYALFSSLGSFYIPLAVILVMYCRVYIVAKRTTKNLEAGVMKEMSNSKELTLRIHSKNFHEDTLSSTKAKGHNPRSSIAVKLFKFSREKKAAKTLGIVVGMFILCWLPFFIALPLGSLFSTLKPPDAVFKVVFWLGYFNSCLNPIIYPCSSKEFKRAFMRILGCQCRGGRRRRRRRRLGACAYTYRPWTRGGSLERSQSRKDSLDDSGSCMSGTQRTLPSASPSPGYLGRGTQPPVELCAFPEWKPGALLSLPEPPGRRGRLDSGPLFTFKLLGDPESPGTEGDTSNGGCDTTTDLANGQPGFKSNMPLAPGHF
T2 sequence (P23944 whole entry): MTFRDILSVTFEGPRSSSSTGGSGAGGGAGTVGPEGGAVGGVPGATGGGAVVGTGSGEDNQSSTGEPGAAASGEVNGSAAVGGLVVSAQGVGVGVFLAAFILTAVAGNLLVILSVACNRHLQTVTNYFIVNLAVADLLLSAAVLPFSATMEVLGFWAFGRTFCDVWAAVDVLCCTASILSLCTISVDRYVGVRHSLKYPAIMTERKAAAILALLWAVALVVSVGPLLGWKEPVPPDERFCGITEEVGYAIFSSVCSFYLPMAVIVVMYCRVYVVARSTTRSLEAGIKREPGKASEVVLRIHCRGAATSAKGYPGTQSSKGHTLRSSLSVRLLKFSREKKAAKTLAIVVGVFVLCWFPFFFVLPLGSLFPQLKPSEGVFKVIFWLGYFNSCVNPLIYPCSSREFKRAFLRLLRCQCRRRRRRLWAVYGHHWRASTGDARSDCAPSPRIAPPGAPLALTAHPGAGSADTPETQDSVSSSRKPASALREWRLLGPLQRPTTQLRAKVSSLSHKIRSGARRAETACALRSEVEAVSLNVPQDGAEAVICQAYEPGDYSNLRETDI
T2 sequence (P43140 whole entry): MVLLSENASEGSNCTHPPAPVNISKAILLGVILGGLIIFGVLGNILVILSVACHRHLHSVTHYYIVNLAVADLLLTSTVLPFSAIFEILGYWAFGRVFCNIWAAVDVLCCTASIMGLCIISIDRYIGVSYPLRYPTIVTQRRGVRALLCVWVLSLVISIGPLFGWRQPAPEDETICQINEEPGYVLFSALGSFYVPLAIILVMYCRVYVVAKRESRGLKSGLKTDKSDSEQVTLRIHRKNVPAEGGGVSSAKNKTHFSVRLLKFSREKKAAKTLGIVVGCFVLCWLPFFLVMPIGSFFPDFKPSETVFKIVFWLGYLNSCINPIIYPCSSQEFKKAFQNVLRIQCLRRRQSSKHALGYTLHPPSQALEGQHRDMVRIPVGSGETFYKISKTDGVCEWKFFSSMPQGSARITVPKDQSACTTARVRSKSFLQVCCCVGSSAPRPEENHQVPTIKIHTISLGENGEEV
Put plainly: In vitro binding affinity towards Alpha-1 adrenergic receptor by the displacement of [3H]prazosin radioligand in rat cortical homogenates.

Assay [3] has as its target T3, D(2) dopamine receptor (Rattus norvegicus, UniProt P61169). Put plainly: In vitro high binding affinity towards Dopamine receptor D2 by the displacement of [3H]quinpirole radioligand in rat striatal membranes. It is filed as cell membranes, Membrane.
Assay [4] addresses T3, D(2) dopamine receptor. Put plainly: In vitro low binding affinity towards Dopamine receptor D2 by the displacement of [3H]spiperone radioligand in rat striatal membranes. The assay is classed as cell membranes, Membrane.
Assay [5] deals with T1, 5-hydroxytryptamine receptor 1A. The assay can be described thus: The compound was tested for binding affinity on [3H]8-OH-DPAT as specific ligand on 5-hydroxytryptamine 1A receptor in rat hippocampus. It is filed as tissue-based. In a few lines: (§1)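 Rat hippocampal homogenates labelled with [3H]-8-OH-DPAT (1.8 nM), incubated 10 min at 37 °C. Stopped with cold 50 mM Tris pH 7.7. Test compounds run in triplicate at at least eight concentrations. IC50 found by nonlinear regression and converted to apparent Ki by Cheng-Prusoff. Ki values are means of at least two experiments ± SEM; values without SEM are single determinations.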

The target in assay [6] is T2, Adrenergic receptor alpha-1. The assay can be described thus: In vitro binding affinity towards alpha-1 adrenergic receptor by the displacement of [3H]prazosin radioligand in rat cortical homogenates. In a few lines: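 Rat cortical homogenates labelled with [3H]prazosin (0.2 nM), incubated 30 min at 25 °C. Stopped with cold 50 mM Tris pH 7.4, then rapid filtration. Triplicate, at least eight concentrations. Nonlinear regression gave IC50, converted to apparent Ki by Cheng-Prusoff. Means of at least two experiments ± SEM; values without SEM are single determinations.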

Assay [7] deals with D(2) dopamine receptor (Rattus norvegicus) (UniProt P61169). Put plainly: Ratio of Dopamine D2 receptor (low)and Dopamine D2 receptor (high). The method in brief:
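Ratio Ki(low)/Ki(high). Ki(low) comes from displacement of 1 nM [3H]spiperone in striatal membranes with 1 mM GppNHp and NaCl, 37 °C for 5 min. […] Both Ki values derived by Cheng-Prusoff from nine concentrations in triplicate; the ratio serves as an estimate of intrinsic activity.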

Assay [8] has as its target T1, 5-hydroxytryptamine receptor 1A. Put plainly: In vitro binding affinity towards 5-hydroxytryptamine 1A r receptor by the displacement of [3H]8-OH-DPAT radioligand in rat hippocampal homogenates. It is filed as tissue-based, Hippocampus. The method in brief:
as §1

Molecules are shown by their SMILES.

T3 sequence (P61169 whole entry): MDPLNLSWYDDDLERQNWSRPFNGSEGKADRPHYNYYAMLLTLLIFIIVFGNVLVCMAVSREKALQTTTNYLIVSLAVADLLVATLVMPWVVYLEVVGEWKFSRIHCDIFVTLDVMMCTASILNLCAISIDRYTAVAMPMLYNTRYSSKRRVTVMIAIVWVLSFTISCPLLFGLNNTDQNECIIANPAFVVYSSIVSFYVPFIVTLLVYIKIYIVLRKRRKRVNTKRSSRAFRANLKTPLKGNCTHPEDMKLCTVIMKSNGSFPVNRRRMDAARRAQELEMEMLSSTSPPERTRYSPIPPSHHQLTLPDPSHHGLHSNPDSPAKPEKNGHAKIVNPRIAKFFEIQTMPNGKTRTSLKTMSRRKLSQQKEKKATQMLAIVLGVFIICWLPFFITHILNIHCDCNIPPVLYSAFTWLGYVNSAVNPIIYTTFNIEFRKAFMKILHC
D(2) dopamine receptor (Rattus norvegicus), sequence (P61169 whole entry): as above

Turning to `c1ccc(CNC[C@H]2CCc3ccc4[nH]ccc4c3O2)cc1`, the Ki was found to be 0.4 nM in assay [1], 24 nM in assay [2], 1.9 nM on D(2) dopamine receptor [3] and 35.9 nM on D(2) dopamine receptor [4].
The like results for `O=C1Cc2c(OCCNCc3ccccc3)ccc(F)c2N1` were, in that order, 535 nM, 52 nM, 0.63 nM and 5.3 nM.
Turning to `O=C(c1c[nH]c2cccc(OCCNCc3ccccc3)c12)C(F)(F)F`, the inhibition constant Ki in assay [5] was determined as 30 nM; in assay [6], 60 nM; on D(2) dopamine receptor [3], 3 nM; on D(2) dopamine receptor [4], 16.6 nM. The Ratio in assay [7] turned out to be 6.
Regarding `O=C1Cc2c(OCCNCC3CCCCC3)ccc(F)c2N1`, the Ki in assay [1] turned out to be 17 nM; in assay [2], 380 nM; at D(2) dopamine receptor [3], 0.65 nM; at D(2) dopamine receptor [4] it was 5.6 nM.
For the molecule `O=C1Cc2c(OCCNCc3ccsc3)ccc(Cl)c2N1`, the Ki in assay [1] was 83 nM; in assay [2], 14 nM; on D(2) dopamine receptor [3], 0.24 nM; at D(2) dopamine receptor [4], 3.32 nM.
The like results for `CN(CCOc1cccc2c1CC(=O)N2)Cc1ccccc1` were, in that order, 6260 nM, 4829 nM, 0.76 nM and 49.6 nM.
With `NCCOc1cccc2c1CC(=O)N2`, the Ki is 664 nM in assay [1], 11081 nM in assay [2], 6.93 nM on D(2) dopamine receptor [3] and 268 nM at D(2) dopamine receptor [4].
The corresponding values for `O=C1Cc2c(cccc2OCCNCc2ccccc2)N1` are 306 nM, 1448 nM, 0.21 nM and 11.4 nM.
In the case of `c1ccc(CNCCOc2cccc3[nH]ccc23)cc1`, the Ki in assay [5] came out at 18 nM; in assay [6] it was 675 nM; at D(2) dopamine receptor [3] it was 9.7 nM; at D(2) dopamine receptor [4], 39.3 nM. In addition, the Ratio in assay [7] is 4.
In the case of `O=C1Cc2c(OCCNCc3cccs3)ccc(F)c2N1`, the Ki was 39 nM in assay [1], 32 nM in assay [2], 0.66 nM on D(2) dopamine receptor [3] and 21.8 nM at D(2) dopamine receptor [4].
With `Clc1c[nH]c2cccc(OCCNCCCCc3ccccc3)c12`, the Ki in assay [8] stood at 0.5 nM; in assay [6] it was 8.5 nM; at D(2) dopamine receptor [3] it was 4.8 nM; on D(2) dopamine receptor [4], 15.7 nM. In addition, in assay [7], the Ratio came out at 3.
On to `O=C1Cc2c(OCCN3CCc4ccccc4C3)ccc(F)c2N1`, for which the inhibition constant Ki in assay [1] is 25 nM; in assay [2] it was 128 nM; on D(2) dopamine receptor [3], 0.86 nM; on D(2) dopamine receptor [4], 5.02 nM.
The like results for `O=C1Cc2c(OCCNCc3ccc(-c4ccccc4)cc3)ccc(F)c2N1` were, in that order, 340 nM, 220 nM, 4.8 nM and 27.4 nM.
